# ALR inh: human ALR oxidase inhibition via reduced H2O2 | purified ALR, DTT oxidation, H2O2 HRP-luminol luminescence | inhibition, % (concentration not given with the values) | 3.8% of 290,000 active;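 active means mean replicate inhibition above about 79%, with every replicate also reaching it, limit read from the data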
# ATG4B inhibitor: inhibitors of human ATG4B cysteine protease; ATG4B cleavage of LC3-PLA2, NBD-HPC fluorescence, 1 h; inhibition, % at 8.33 µM; 0.51% of 340,000 active; in the data active means inhibition above about 40%
# Target sequence (Q9Y4P1 whole entry, looked up): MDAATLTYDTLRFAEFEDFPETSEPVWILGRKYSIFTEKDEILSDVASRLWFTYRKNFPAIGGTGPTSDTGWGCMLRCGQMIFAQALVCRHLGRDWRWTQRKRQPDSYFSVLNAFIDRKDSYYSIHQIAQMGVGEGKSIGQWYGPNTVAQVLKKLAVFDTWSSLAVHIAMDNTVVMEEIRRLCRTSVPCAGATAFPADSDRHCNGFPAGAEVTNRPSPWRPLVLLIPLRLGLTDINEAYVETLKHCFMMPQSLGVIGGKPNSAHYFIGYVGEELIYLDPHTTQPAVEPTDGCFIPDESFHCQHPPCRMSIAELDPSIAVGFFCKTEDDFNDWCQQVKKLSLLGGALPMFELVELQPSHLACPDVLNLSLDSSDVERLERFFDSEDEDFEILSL
# NALP1 yeast inh: NALP1 inhibition; S. cerevisiae NALP1/ASC/caspase-1 growth, X-gal OD620, 72 h; inhibition, % at 10 µM; 0.61% of 280,000 active; AID 2071; in the data active means inhibition mostly above about 24%, no sharp cut-off; inactive means mostly below about 32%
# Calb FLC: affects C. albicans growth with fluconazole; 0.57% of 300,000 active; C. albicans CaCi-2 (fluconazole-resistant clinical isolate) + fluconazole, Alamar Blue growth, 48 h; growth inhibition, % (concentration not given with the values); AID 1979;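 active means growth inhibition above about 58% in most replicates, limit read from the data, passing the limit was not always enough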;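 further: all wells also contain fluconazole at 8 µg/ml as a sub-toxic cotreatment; 0% = median of DMSO wells and 100% = median of geldanamycin control wells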
# NALP3 yeast inh: blocks the NALP3 inflammasome reconstituted in yeast. Yeast reconstituted NLRP3/ASC/caspase-1, beta-gal luminescence, 24 h. inhibition, % at 10 µM. 0.39% of 330,000 active. AID 2825;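 active means inhibition of 50% or more; inactive means inhibition below 50%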;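 further: plate controls were induced DMSO wells for no effect and uninduced yeast grown without galactose for full effect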
# UCH37 inh: inhibitors of human deubiquitinating enzyme UCH37 | purified proteasome/UCH37, Ub-AMC cleavage fluorescence | inhibition, % (concentration not given with the values) | 0.33% of 330,000 active | AID 588478;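 active means mean inhibition over replicate wells above about 20%, limit read from the data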;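 further: 0% = compound-free wells with enzyme and 100% = wells lacking proteasome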
#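 Test system – human UCH37 enzyme supplied as purified proteasome complex · Incubation – 30 min preincubation with enzyme, 25 min cleavage at room temperature · Detection – AMC fluorescence from Ub-AMC cleavage, excitation 355 nm, emission 460 nm · Benchmarks – no-proteasome wells (full inhibition) and compound-free wells (no inhibition)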
# ATG4B conf: ATG4B (human) inhibition, single-dose confirmed. shares compounds with ATG4B inhibitor. ATG4B protease fluorescent substrate cleavage assay. inhibition, % at 8.33 µM. 92% of 320 active; in the data active means inhibition above about 39%
# PLA2 ctr: PLA2 (human) inhibition in ATG4B counter-screen. shares compounds with ATG4B inhibitor. purified PLA2, NBD-C6-HPC fluorescence, 45 min. inhibition, % at 8.33 µM. 66% of 1,600 active; in the data active means inhibition above about 50%
# * = called active by the depositor; · = not tested or not shown. Only some compounds are listed: those with a hit (about 4.8% of all), similar ones and a draw of the others.
SMILES,ALR inh,ATG4B inhibitor,NALP1 yeast inh,Calb FLC,NALP3 yeast inh,UCH37 inh,PLA2 ctr,others
CC(C)c1ccccc1NC(=O)COC(=O)c1c2c(nc3ccccc13)CCN(Cc1ccccc1)C2,6.5,46.4*,-0.1,20.5,1.9,-5.7,58.1*,
Cc1ccc([N+](=O)[O-])cc1NC(=O)CSc1nncc2ccccc12,-0.1,-5.1,14.3,·,3.9,2.4,·,
CCCNC(=O)c1cc2c(C(F)(F)F)nn(C)c2s1,·,-3.6,6.2,18.4,14.1,1.3,·,
COC(=O)c1ccc(CON=Cc2ccccc2OC)cc1,·,·,·,·,·,1.3,·,
Cc1cccc(C)c1OCC(=O)Nc1ccc(NC(=O)c2ccco2)cc1,-8.1,11.1,4.8,-16.6,11.8,-13.1,·,
O=C(Cn1c(=O)oc2ccccc21)Nc1ccc(Br)cc1,-13.6,-3.5,10.7,-22.0,24.1,2.7,·,
Cc1ccc(NC(=S)NCCSc2ccc(Cl)cc2)cc1,-4.6,7.7,6.0,3.6,32.6,-2.1,·,
Cc1cccc(OCC(=O)Nc2ccccc2-c2ccccc2)c1,-0.8,45.1*,27.7,16.8,·,-0.3,43.6,ATG4B conf=63.9*
O=C(CSc1nnc(-c2cc3ccccc3cc2O)n1Cc1ccco1)N1CCc2ccccc2C1,9.1,41.3*,11.8,2.7,3.5,2.9,54.3*,
Cc1ccc(NC(=O)CN(C)C(=O)COC(=O)COc2ccc(C#N)cc2)cc1,6.4,0.2,·,-3.6,9.2,1.1,·,
O=C(C[n+]1ccccc1)NN=Cc1cccs1,·,·,·,·,·,2.6,·,
CCC1Nc2ncnc(N3CCCCC3)c2N(Cc2ccc(Br)cc2)C1=O (configuration not stated),-10.3,-15.6,·,-2.0,22.2,1.2,·,
O=c1c2ccccc2nc(SCc2nnc(-c3ccccc3)o2)n1-c1ccc(F)cc1F,-1.5,62.1*,21.9,13.0,19.6,·,69.4*,
CC(Sc1ncnc2sc(-c3ccccc3)cc12)C(N)=O (configuration not stated),-0.5,48.3*,7.3,27.7,22.7,0.0,61.9*,
CCN(CC)c1ccc(N2C(=O)CSC2=S)cc1,98.5*,66.1*,-5.3,-1.7,20.4,2.5,63.3*,
C=C(Cl)COc1ccc2c(CCCC)cc(=O)oc2c1,-20.4,-2.7,7.2,-0.6,32.9,-6.3,·,
CCOC(=O)c1c(C)nc2c(c1-c1ccccc1)C(=O)c1ccccc1-2,-14.7,79.2*,8.1,10.5,-37.3,2.7,71.0*,
CC(C)c1ccc2c(c1)C(c1ccc(N3CCOCC3)cc1)=NNC(c1cccs1)=N2,4.6,69.7*,6.3,13.7,0.1,3.0,72.3*,
CN(C)c1cccc(C(=O)n2cc(C(=O)c3cc(F)ccc3O)cn2)c1,-11.7,50.9*,7.5,-7.2,-1.1,-31.3,1.7,ATG4B conf=50.3*
COC(=O)c1ccc(CSc2nnc(-c3c[nH]c4ccccc34)n2-c2ccccc2)cc1,32.3,46.0*,21.4,-11.9,4.3,4.5,67.0*,
O=C(COc1ccc(Cl)cc1)NNC(=S)NCc1ccccc1,17.4,3.8,-35.7,2.6,10.1,6.7,·,
O=C(CCSCc1cccc(Cl)c1)NCCc1ccc(Cl)cc1,-15.2,43.6*,26.6,3.7,16.1,1.2,15.6,
Cc1ccc(Cn2nnc3c(=O)[nH]c(C4CCN(S(=O)(=O)c5ccc(S(=O)(=O)NC6CC6)cc5)CC4)nc32)cc1,1.7,-28.6,10.5,-3.3,-1.4,-1.1,·,
Cc1cc(/C=C2/C(=O)NN(c3ccccc3)C2=O)c(C)n1-c1ccc(O)cc1,52.1,3.7,40.4,-7.0,3.5,0.7,·,
CC(C)c1ccc(NC2CCCN(C(=O)c3ccoc3)C2)cc1 (configuration not stated),98.7*,56.2*,0.5,-22.6,12.1,-1.4,59.7*,
NC(=O)C1Cc2ccccc2CN1C(=O)c1cccc(Oc2ccccc2)c1 (configuration not stated),·,47.3*,5.8,1.2,4.2,6.9,94.2*,
